Test results reported in ChEMBL document CHEMBL1122595, “Stereochemical considerations and the antiinflammatory activity of 6-amino-6,7,8,9-tetrahydro-5H-benzocyclohepten-5-ols and related derivatives” (1984).

Assays:
Rattus norvegicus [1] = experiment: Antiinflammatory activity in rats by using reverse passive Arthus reaction (RPAR) assay at dose level of 50 mg/Kg by peroral administration; format: functional
Procedure, shortened: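 Rats fasted 24 h before and during study, water ad libitum; groups of at least six dosed by gavage in methylcellulose 1 h before iv (penile vein) BSA 1 mg sensitization under light ether; 1 h later subplantar anti-BSA 0.1 mg in right hind paw. Paw volume by mercury plethysmograph immediately and 2 h postchallenge; percent inhibition vs MC controls, ANOVA (Duncan, Dunnett).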

Rattus norvegicus [2] = organism: Rattus norvegicus; experiment: The relative potency was evaluated by considering the potency of indomethacin as 1; format: functional
Procedure, shortened: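 Rat reverse passive Arthus paw oedema (oral gavage in methylcellulose 1 h before iv BSA, subplantar anti-BSA 1 h later, plethysmograph change over 2 h); three to five dose points; ED50 and potency relative to indomethacin standard derived by linear regression.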

| Structure (SMILES) | Inhibitory response (Rattus norvegicus [1]) | Relative potency (Rattus norvegicus [2]) |
| --- | --- | --- |
| NC[C@@H](O)c1ccccc1 | 21% | – |
| CC(C)c1ccc2c(c1)C(O)C(N)CCC2 (stereo unspecified) | 100% | 0.12 |
| O=C1N[C@@H]2CCCc3cccnc3[C@@H]2O1 | 82% | 0.3 |
| CS(=O)(=O)c1ccc2c(c1)C(O)C(N)CCC2 (stereo unspecified) | 5% | – |
| N[C@@H]1CCCc2cccnc2[C@@H]1O | 28% | – |
| NC[C@H]1c2ccccc2CCC[C@H]1O | 8% | – |
| CC(C)Sc1ccc2c(c1)C(O)C(N)CCC2 (stereo unspecified) | 39% | – |
| COc1ccc2c(c1)CCCC1NC(=O)OC21 (stereo unspecified) | 0% | – |
| CSc1ccc2c(c1)CCCC(N)C2O (stereo unspecified) | 84% | 0.04 |
| COc1cc2c(cc1OC)C(O)C(N)CCCC2.Cl (stereo unspecified) | 0% | – |
| Cl.N[C@@H]1CCCc2cccnc2[C@@H]1O | 36% | – |
| Cl.N[C@@H]1CSCc2ccccc2[C@@H]1O | 2% | – |
| Cl.NC1CCCc2cc(F)ccc2C1O (stereo unspecified) | 100% | 0.18 |
| Cl.NC1CCCc2ccc([N+](=O)[O-])cc2C1O (stereo unspecified) | 100% | 0.25 |
| COc1ccc2c(c1)CCCC(N)C2O (stereo unspecified) | 80% | 0.1 |
| C[S+]([O-])c1ccc2c(c1)C(O)C(N)CCC2 (stereo unspecified) | 7% | – |
| NC1CCCc2ccc(F)cc2C1O (stereo unspecified) | 96% | 0.15 |
| Cc1ccc2c(c1)CCCC(N)C2O (stereo unspecified) | 93% | 0.05 |
| NC[C@@H]1c2ccccc2CCC[C@H]1O | 0% | – |
| Cc1ccc2c(c1)CCCC1NC(=O)OC21 (stereo unspecified) | 28% | – |

| Structure (SMILES) | Inhibitory response (Rattus norvegicus [1]) | Relative potency (Rattus norvegicus [2]) |
| --- | --- | --- |
| NC1CCCc2cc(Cl)ccc2C1O (stereo unspecified) | 94% | 0.08 |
| CC(=O)Nc1ccc2c(c1)C(O)C(N)CCC2 (stereo unspecified) | 18% | – |
| Cl.NC1CCCc2ccccc2C1O (stereo in doubt; 4a) | 93% | – |
| NC1CCCc2ccc(Cl)cc2C1O (stereo in doubt; 4aa) | 44% | – |
| Cl.NC1CCCc2ccccc2C1O (stereo in doubt; 4b) | 98% | 0.15 |
| Cl.NC1CCCc2ccccc2C1O (stereo in doubt; 4c) | 11% | 0.02 |
| COc1cc2c(cc1OC)C(O)C(N)CCC2.Cl (stereo in doubt; 4dd) | 93% | 0.2 |
| COc1cc2c(cc1OC)C(O)C(N)CCC2.Cl (stereo in doubt; 4ee) | 13% | 0.03 |
| COc1cc2c(cc1SC)C(O)C(N)CCC2 (stereo in doubt; 4ff) | 81% | 0.05 |
| COc1cc2c(cc1SC)C(O)C(N)CCC2 (stereo in doubt; 4gg) | 29% | – |
| COc1cc2c(cc1[S+](C)[O-])C(O)C(N)CCC2 (stereo in doubt; 4hh) | 8% | – |
| COc1ccc2c(c1)C(O)C(N)CCC2 (stereo in doubt; 4i) | 98% | 0.75 |
| COc1cc2c(cc1[S+](C)[O-])C(O)C(N)CCC2 (stereo in doubt; 4ii) | 0% | – |
| COc1ccc2c(c1)C(O)C(N)CCC2 (stereo in doubt; 4j) | 13% | 0.02 |
| CSc1ccc2c(c1)C(O)C(N)CCC2 (stereo in doubt; 4k) | 90% | 0.56 |
| CSc1ccc2c(c1)C(O)C(N)CCC2 (stereo in doubt; 4l) | 11% | 0.02 |
| CC(C)Oc1ccc2c(c1)C(O)C(N)CCC2 (stereo in doubt; 4m) | 77% | 0.18 |
| CC(C)Oc1ccc2c(c1)C(O)C(N)CCC2 (stereo in doubt; 4n) | 4% | – |
| CC(C)(C)C(=O)OCOc1ccc2c(c1)C(O)C(N)CCC2 (stereo in doubt; 4q) | 16% | – |
| CC(C)(C)C(=O)OCOc1ccc2c(c1)C(O)C(N)CCC2 (stereo in doubt; 4r) | 3% | – |

| Structure (SMILES) | Inhibitory response (Rattus norvegicus [1]) | Relative potency (Rattus norvegicus [2]) |
| --- | --- | --- |
| NC1CCCc2ccc(SCc3ccccc3)cc2C1O (stereo in doubt; 4v) | 99% | – |
| NC1CCCc2ccc(SCc3ccccc3)cc2C1O (stereo in doubt; 4w) | 31% | – |
| NC1CCCc2ccc(Cl)cc2C1O (stereo in doubt; 4z) | 94% | 0.34 |
| O=C1NC2CCCc3ccccc3C2O1 (stereo in doubt; 19a) | 77% | – |
| O=C1NC2CCCc3ccccc3C2O1 (stereo in doubt; 19b) | 24% | – |
| O=C1NC2CCCc3cc(Cl)ccc3C2O1 (stereo in doubt; 19e) | 9% | – |
| O=C1NC2CCCc3cc(F)ccc3C2O1 (stereo in doubt; 19f) | 39% | – |
| COc1ccc2c(c1)C1OC(=O)NC1CCC2 (stereo in doubt; 19g) | 20% | – |
| CC(C)c1ccc2c(c1)C1OC(=O)NC1CCC2 (stereo in doubt; 19h) | 7% | – |
| O=C1NC2CCCc3ccc(Cl)cc3C2O1 (stereo in doubt; 19i) | 9% | – |
| O=C1NC2CCCc3ccc(F)cc3C2O1 (stereo in doubt; 19j) | 19% | – |
| O=C1NC2CCCc3ccccc3C2O1 (stereo in doubt; 20a) | 92% | 0.06 |
| O=C1NC2CCCc3cc(Cl)ccc3C2O1 (stereo in doubt; 20d) | 18% | – |
| O=C1NC2CCCc3cc(F)ccc3C2O1 (stereo in doubt; 20e) | 96% | 0.04 |
| COc1ccc2c(c1)C1OC(=O)NC1CCC2 (stereo in doubt; 20f) | 24% | – |
| CC(C)c1ccc2c(c1)C1OC(=O)NC1CCC2 (stereo in doubt; 20g) | 37% | – |
| O=C1NC2CCCc3ccc(Cl)cc3C2O1 (stereo in doubt; 20h) | 29% | – |
| O=C1NC2CCCc3ccc(F)cc3C2O1 (stereo in doubt; 20i) | 78% | 0.03 |
